Data published in ChEMBL document CHEMBL1150125, “Antiplasmodial activity of alkaloids from various strychnos species” (J Nat Prod, 2002).

What was measured:
Plasmodium falciparum [1] = test: Antiplasmodial activity against chloroquine-resistant Plasmodium falciparum FCB1-R/Colombia by [3H]hypoxanthine uptake; format: functional, organism-based
Method in brief: (§1)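 Asexual erythrocytic stages kept in continuous culture (Trager and Jensen method). Each sample run as eight 4-fold dilutions, final 20 to 0.0012 µg/mL, in duplicate. IC50 and IC90 derived; number of independent experiments per value given separately.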

[2] = Selectivity index, ratio of IC50 for human HCT116 cells to IC50 for moderately chloroquine-resistant Plasmodium falciparum FCB1-R/Colombia; format: toxicity, cell-based, HCT-116; conditions: HCT116 cells versus Plasmodium falciparum FCB1-R/Colombia, read-out: Ratio IC50
Method in brief: (§2)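 Selectivity index = IC50 in HCT-116 cells / IC50 in P. falciparum. Cell IC50: 5000 HCT-116 cells per well with drug, DMSO controls, 72 h incubation, then WST-1 for 30 min at 37 °C. Absorbance read against a cell-free blank and expressed as percent of control. Two independent experiments, each in triplicate, means ± SEM.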

Plasmodium falciparum [3] = test: Antiplasmodial activity against chloroquine-resistant Plasmodium falciparum W2/Indochina by [3H]hypoxanthine uptake; format: functional, organism-based; method in brief: as §1
HCT-116 = test: Cytotoxicity against human HCT116 cells after 72 hrs by WST1 assay; format: cell-based; conditions: HCT-116, 72 h
Method in brief: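 HCT-116 colon cancer cells were seeded at 5000 per well in medium containing the test drugs, with matched DMSO controls. After 72 h, WST-1 was added for 30 min at 37 °C. Absorbance was read against a cell-free medium plus WST-1 blank and expressed as percent of control. Two independent experiments were run, each in triplicate, and means ± SEM were calculated.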

[4] = Selectivity index, ratio of IC50 for human HCT116 cells to IC50 for chloroquine-sensitive Plasmodium falciparum FCA 20/ Ghana; format: toxicity, cell-based, HCT-116; conditions: HCT116 cells versus Plasmodium falciparum FCA 20/Ghana, read-out: Ratio IC50; method in brief: as §2
[5] = Selectivity index, ratio of IC50 for human HCT116 cells to IC50 for chloroquine-resistant Plasmodium falciparum W2/Indochina; format: toxicity, cell-based, HCT-116; conditions: HCT116 cells versus Plasmodium falciparum W2/Indochina, read-out: Ratio IC50; method in brief: as §2
Plasmodium falciparum [6] = test: Antiplasmodial activity against chloroquine-sensitive Plasmodium falciparum FCA 20/ Ghana by [3H]hypoxanthine uptake; format: functional, organism-based; method in brief: as §1
[7] = Plasmodium falciparum, FCB1-R/Colombia
[8] = Plasmodium falciparum, W2/Indochina
[9] = Plasmodium falciparum, FCA 20/ Ghana

Structure (SMILES) | IC50 (Plasmodium falciparum [1]; [7]) | IC90 (Plasmodium falciparum [1]; [7]) | selectivity ratio [2] | IC50 (Plasmodium falciparum [3]; [8]) | IC90 (Plasmodium falciparum [3]; [8]) | IC50 (HCT-116) | selectivity ratio [4] | selectivity ratio [5] | IC50 (Plasmodium falciparum [6]; [9]) | IC90 (Plasmodium falciparum [6]; [9]) | IC90 (Plasmodium falciparum [3]) | IC50 (Plasmodium falciparum [6]) | IC50 (Plasmodium falciparum [1]) | IC90 (Plasmodium falciparum [1]) | IC50 (Plasmodium falciparum [3]) | IC90 (Plasmodium falciparum [6])
CC[C@H]1CN2CCC3c4ccccc4NC3[C@@H]2C[C@@H]1C[C@H]1NCCc2c1[nH]c1ccccc21 (stereo not given in full) [OCHROLIFUANINE A] | 0.266 µM | 1.02 µM | 60.7 | 0.492 µM | 1.38 µM | 16.1 µM | 136 | 32.8 | 0.118 µM | 0.495 µM | – | – | – | – | – | –
C=C1c2[nH]c3ccccc3c2CCN2C[C@H](CC)CC[C@H]12 [NGOUNIENSINE] | 17.8 µM | 62.8 µM | – | 20.2 µM | 70.1 µM | – | – | – | 26.8 µM | 71 µM | – | – | – | – | – | –
C=CC1CN2CC[C@@]34c5cc(C(C)C6=CN7CC[C@]89c%10ccccc%10N[C@H]8[C@@H](CO)[C@H]6C[C@H]79)ccc5N[C@@H]3[C@@H](CO)[C@@H]1C[C@@H]24 (stereo in doubt; 68) [PANGANENSINE X] | 12.9 µM | 26.1 µM | – | 17 µM | – | – | – | – | – | 34.8 µM | 85.8 µM | 14.9 µM | – | – | – | –
C/C=C1\CN2CC[C@]34c5ccccc5N5[C@@H]6O[C@H]([C@H]([C@H]53)[C@H]1C[C@H]24)N1c2ccccc2[C@]23CCN4C/C(=C/C)[C@H](C[C@H]42)[C@H]6[C@H]13 (stereo in doubt; 53) [MATOPENSINE] | – | – | – | – | – | – | – | – | – | – | 86.7 µM | 13.2 µM | 4.67 µM | 24.8 µM | 8.66 µM | 73.3 µM
C/C=C1/CN2CCc3c([nH]c4ccccc34)[C@@H]2C[C@@H]1C1=CN2c3ccccc3[C@]34CCN5C/C(=C/CO)[C@H](C[C@H]53)[C@@H]([C@@H]1O)[C@H]24 [TETRADEHYDROLONGICAUDATINE Y] | – | – | – | 0.958 µM | 12.1 µM | – | – | – | 1.24 µM | 7.97 µM | – | – | – | – | – | –
C/C=C1/CN2CCc3c([nH]c4ccccc34)[C@@H]2C[C@@H]1C1=CN2c3ccccc3[C@@]34CCN5CC6=CCO[C@@H]1[C@@H]([C@H]23)[C@H]6C[C@H]54 [LONGICAUDATINE] | 0.56 µM | 3.64 µM | 8.81 | 0.569 µM | 4.83 µM | 4.93 µM | 4.59 | 7.96 | 0.986 µM | 3.87 µM | – | – | – | – | – | –
CC1C2=CN3CCc4c([nH]c5ccc(O)cc45)C3CC2CC2NCCC3c4ccccc4N1C23 (stereo in doubt; 64) [JANUSSINE A] | 15.9 µM | 28.3 µM | – | – | 27.6 µM | – | – | – | 9.55 µM | 30.9 µM | – | – | – | – | 12.7 µM | –
CCN(CC)CCCC(C)Nc1ccnc2cc(Cl)ccc12 (stereo not given) [CHLOROQUINE] | – | 0.084 µM | – | – | 1.75 µM | 33.7 µM | – | – | – | 0.071 µM | – | – | – | – | – | –
C=C1c2[nH]c3ccccc3c2CCN2C[C@@H](CC)CC[C@H]12 [EPINGOUNIENSINE] | 16.3 µM | 49.7 µM | – | 15.8 µM | 52.8 µM | – | – | – | 7.8 µM | 26.9 µM | – | – | – | – | – | –
C[C@@H]1OC[C@H]2[C@@H]3C[C@H]4N(CC[C@]45c4ccccc4N[C@H]25)/C(=C/C2=CN4CC[C@]56c7ccccc7N[C@H]5[C@H](CO)[C@H]2C[C@H]46)[C@@H]31 | 5.27 µM | 12.7 µM | – | > 20 µM | – | – | – | – | 9.77 µM | 17.7 µM | – | – | – | – | – | –
C/C=C1/CN2[C@@H](C3=C[C@@H]4[C@@H]5N(C3=O)c3ccccc3[C@@]53CCN5C/C(=C/CO)[C@@H]4C[C@H]53)C[C@@]34c5ccccc5N5C(=O)CC=C([C@H]1C[C@H]23)[C@H]54 | 0.207 µM | 1.47 µM | 78.3 | 0.14 µM | 1.35 µM | 16.2 µM | 19.1 | 115 | 0.847 µM | 4.35 µM | – | – | – | – | – | –
C/C=C1/CN2CCc3c([nH]c4ccccc34)[C@@H]2C[C@@H]1C1CCC([C@H]2C[C@H]3c4[nH]c5ccccc5c4CCN3C/C2=C/C)C1 (stereo not given in full) [STRYCHNOFURANINE] | 10.8 µM | 33.5 µM | – | 2.8 µM | 16 µM | – | – | – | 4.11 µM | 15 µM | – | – | – | – | – | –
C/C=C1\CN2CCC3c4ccccc4NC3[C@@H]2C[C@@H]1CC1=NCCc2c1[nH]c1ccccc21 (stereo not given in full) [DIHYDROUSAMBARENSINE] | – | – | – | 0.032 µM | 4.68 µM | 12 µM | 14 | 375 | 0.857 µM | 2.49 µM | – | – | – | – | – | –
C/C=C1\CN2CC[C@]34c5ccccc5N5[C@H]3[C@@H]([C@H]3O[C@@H]5[C@]5(OC)[C@@H]6N3c3ccccc3[C@@]63CCN6C/C(=C\C)[C@@H]5C[C@H]63)[C@H]1C[C@H]24 | 1.54 µM | 9.52 µM | 15.9 | 0.122 µM | 2.84 µM | 24.5 µM | 45.3 | 200 | 0.54 µM | 2.53 µM | – | – | – | – | – | –
C[C@@H]1CC[C@H]2[C@@H](C)C(=O)O[C@@H]3O[C@@]4(C)CC[C@@H]1[C@]32OO4 [ARTEMISININ] | 0.005 µM | 0.013 µM | – | 0.002 µM | 0.017 µM | – | – | – | – | – | – | – | – | – | – | –
C=C[C@H]1CN2CC[C@H]1C[C@H]2[C@H](O)c1ccnc2ccc(OC)cc12 [QUININE] | 0.2 µM | 2.74 µM | – | 0.413 µM | 1.72 µM | – | – | – | 0.269 µM | 1.91 µM | – | – | – | – | – | –
C=CC1CN2CC[C@@]34c5cc(C(C)C6=CN7CC[C@]89c%10ccccc%10N[C@H]8[C@@H](CO)[C@H]6C[C@H]79)ccc5N[C@@H]3[C@@H](CO)[C@@H]1C[C@@H]24 (stereo in doubt; 67) [PANGANENSINE X] | – | – | – | – | 78.7 µM | – | – | – | 10.4 µM | – | – | – | 13.5 µM | 43.7 µM | 17.4 µM | 68.2 µM
C/C=C1/CN2CC[C@]34c5ccccc5N5C(=O)C([C@H]6C[C@]78c9ccccc9N9C(=O)C=C[C@@H]([C@H]97)[C@H]7C[C@@H]8N6C/C7=C/C)=C[C@H]([C@H]53)[C@H]1C[C@H]24 [SUNGUCINE] | – | – | – | 10.1 µM | 33.2 µM | 6.2 µM | 0.79 | 0.611 | 7.82 µM | 26.3 µM | – | – | – | – | – | –
C/C=C1/CN2CC[C@@]34c5ccccc5N5C([C@H]6[C@@H]7N(C(C)=O)c8ccccc8[C@@]78CCN7C/C(=C/C)[C@@H]6C[C@H]78)OC=C([C@H]1C[C@H]23)[C@H]54 (stereo not given in full) | 2.12 µM | 7.13 µM | – | 3.31 µM | 18.5 µM | – | – | – | 4.58 µM | 18.7 µM | – | – | – | – | – | –
CN1CCC2c3ccccc3N3C2[C@@H]1C[C@@H](C1=CCOC1=O)C[C@@H]3O (stereo not given in full) [AKAGERINE LACTONE] | 27.5 µM | 55.2 µM | – | 25.9 µM | 53.3 µM | – | – | – | 17 µM | 60.7 µM | – | – | – | – | – | –
C/C=C1/CN2CCc3c([nH]c4ccccc34)[C@@H]2C[C@@H]1C1=CN2c3ccccc3[C@]34CCN5C/C(=C/C)[C@H](C[C@H]53)[C@@H]([C@@H]1O)[C@H]24 [LONGICAUDATINE F] | 11.7 µM | 33.4 µM | – | 9.58 µM | 28.1 µM | – | – | – | 7.7 µM | 26.7 µM | – | – | – | – | – | –
CC1C2=CN3CCc4c([nH]c5ccc(O)cc45)C3CC2CC2NCCC3c4ccccc4N1C23 (stereo in doubt; 65) [JANUSSINE A] | – | – | – | – | – | – | – | – | – | – | 27.8 µM | 12.6 µM | 17 µM | 33.1 µM | 4.75 µM | 34.9 µM
c1ccc2c(c1)C[C@H]1C3Nc4ccccc4C3CCN1C2 (stereo not given in full) | 12.9 µM | 47.4 µM | – | 18.3 µM | 89.5 µM | – | – | – | 11.3 µM | 42.2 µM | – | – | – | – | – | –
C=C[C@H]1CN2CCc3c([nH]c4ccccc34)[C@@H]2C[C@@H]1C[C@H]1c2[nH]c3ccccc3c2CCN1C [USAMBARINE] | – | – | – | 2.36 µM | 7.29 µM | – | – | – | 2.5 µM | 9.21 µM | – | – | – | – | – | –
C/C=C1/CN2[C@@H](C3=C[C@@H]4[C@@H]5N(C3=O)c3ccccc3[C@@]53CCN5C/C(=C/C)[C@@H]4C[C@H]53)C[C@@]34c5ccccc5N5C(=O)CC=C([C@H]1C[C@H]23)[C@H]54 [ISOSUNGUCINE] | – | – | – | 0.265 µM | 1.72 µM | – | – | – | 1.32 µM | 7.06 µM | – | – | – | – | – | –
C/C=C1/CN2CCc3c([nH]c4ccccc34)[C@@H]2C[C@@H]1Cc1nccc2c1[nH]c1ccccc12 [USAMBARENSINE] | – | – | – | 0.594 µM | 4.83 µM | – | – | – | – | 4.41 µM | – | – | – | – | – | –
